The record followed here is ChEMBL document CHEMBL1151199, “5-methylcoumaranones from Mutisia friesiana and their bioactivity” (2004).

Experiment [1] has as its system Staphylococcus aureus. Description: Antibacterial activity against Staphylococcus aureus ATCC 29213 at 10 ug/disk after 48 hrs by standard paper sensitivity disk-agar plate method. Particulars: ATCC 29213, 48 h, read-out: IZ. It counts as functional.
In experiment [2] the test system is Cladosporium cucumerinum. Description: Antifungal activity against Cladosporium cucumerinum at 10 ug/spot after 2 to 3 days by bioautographic assay. It counts as functional. In a few lines:
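TLC bioautography: samples spotted onto a TLC plate with graduated capillaries and assayed against the plant pathogen Cladosporium cucumerinum. Activity is read as the diameter (mm) of the inhibition zone around the spot. Benomyl served as the reference fungicide.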

The subject of experiment [3] is Cladosporium cucumerinum. Description: Antifungal activity against Cladosporium cucumerinum at 100 ug/spot after 2 to 3 days by bioautographic assay. The experiment is classed as functional. In a few lines:
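Each sample was dissolved at 10 mg ml-1 in CH2Cl2, and 10 µL was spotted onto a TLC plate by graduated capillary, giving 100 µg/spot. The plate was then assayed bioautographically against Cladosporium cucumerinum. Benomyl served as the reference fungicide, applied at 10 µg/spot. The read-out was the inhibition zone in mm.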

In another experiment the test system is Candida albicans. Description: Antifungal activity against Candida albicans BE 138/99 at 100 ug/disk after 48 hrs by standard paper sensitivity disk-agar plate method. The experiment is classed as functional, organism-based. In a few lines: (§1)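 Agar in Petri dishes inoculated with the test organism (E. coli ATCC 25922, S. aureus ATCC 29213 or C. albicans BE 138/99). Samples were loaded at 100 µg per 5 mm paper disk, and the disks were placed on the agar. The read-out was the diameter of the inhibition zone in mm.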

The test system of experiment [4] is Staphylococcus aureus. Description: Antibacterial activity against Staphylococcus aureus ATCC 29213 at 100 ug/disk after 48 hrs by standard paper sensitivity disk-agar plate method. It counts as functional. The conditions noted are these: ATCC 29213, 48 h, read-out: IZ. In a few lines: as §1
The subject of another experiment is Escherichia coli. Description: Antibacterial activity against Escherichia coli ATCC 25922 at 100 ug/disk after 48 hrs by standard paper sensitivity disk-agar plate method. It counts as functional, organism-based. In a few lines: as §1

SMILES strings stand for the structures. Active and inactive are the calls of the source. No cut-off for these calls is given here.

In the case of `CC1(C)S[C@@H]2[C@H](NC(=O)[C@H](N)c3ccccc3)C(=O)N2[C@H]1C(=O)O` [AMPICILLIN], the zone of inhibition at 10 µg/disc in the experiment with Staphylococcus aureus [1] came to 14 mm.

For the compound `CCCCNC(=O)n1c(NC(=O)OC)nc2ccccc21` [BENOMYL], the “inhibition zone (IZ)” value with Cladosporium cucumerinum [2] stood at 20 mm.

With `CC(C)=CCC/C(C)=C/CC1(O)Oc2cccc(C)c2C1=O` (stereo not drawn) [MUTISICOUMARANONE A], the “inhibition zone (IZ)” value in the experiment with Cladosporium cucumerinum [3] is listed as 8 mm. The result in the experiment with Candida albicans and with Escherichia coli was inactive. In addition, the zone of inhibition at 100 µg/disc in the experiment with Staphylococcus aureus [4] came to 10 mm.

On to `CC(C)=CC(O)C(=O)/C(C)=C/CC/C(C)=C/CC1(O)Oc2cccc(C)c2C1=O` (stereo not drawn) [MUTISICOUMARANONE B], for which the “inhibition zone (IZ)” value in the experiment on Cladosporium cucumerinum [3] turned out to be 14 mm. Also, the outcome in the experiment with Candida albicans and in the experiment with Escherichia coli was inactive. The zone of inhibition at 100 µg/disc with Staphylococcus aureus [4] was 10 mm.

As to `C/C(=C\CC1(O)Oc2cccc(C)c2C1=O)CC/C=C(\C)C(=O)/C=C/C(C)(C)O` (stereo not drawn) [MUTISICOUMARANONE C], the “inhibition zone (IZ)” value in the experiment with Cladosporium cucumerinum [3] is recorded as 14 mm. The result in the experiment with Candida albicans and in the experiment on Escherichia coli was inactive. In addition, in the experiment with Staphylococcus aureus [4], the zone of inhibition at 100 µg/disc stood at 10 mm.

Consider `CC(C)=CCC(O)/C(C)=C/CC/C(C)=C/CC1(O)Oc2cccc(C)c2C1=O` (stereo not drawn) [MUTISICOUMARANONE D], for which the “inhibition zone (IZ)” value in the experiment with Cladosporium cucumerinum [3] is 10 mm. Besides, the result in the experiment on Candida albicans and in the experiment with Escherichia coli was inactive. The zone of inhibition at 100 µg/disc in the experiment on Staphylococcus aureus [4] worked out at 10 mm.
